PMC3753203 (Journal of immunology (Baltimore, Md. : 1950), 2013)

Assays:
[1] = target: T1, recombinant mouse CRT (calreticulin) (Mus musculus, UniProt P14211); test: Surface plasmon resonance binding to immobilized CRT; details: SPR, 25°C, 10 mM HEPES pH 7.4, 50 mM KCl, 0.5 mM CaCl2, 100 μM ZnCl2, 0.005% surfactant P-20; mouse CRT immobilized 3000 RU; 10 μl/min; mean ± SEM
T1 sequence (P14211 18-416): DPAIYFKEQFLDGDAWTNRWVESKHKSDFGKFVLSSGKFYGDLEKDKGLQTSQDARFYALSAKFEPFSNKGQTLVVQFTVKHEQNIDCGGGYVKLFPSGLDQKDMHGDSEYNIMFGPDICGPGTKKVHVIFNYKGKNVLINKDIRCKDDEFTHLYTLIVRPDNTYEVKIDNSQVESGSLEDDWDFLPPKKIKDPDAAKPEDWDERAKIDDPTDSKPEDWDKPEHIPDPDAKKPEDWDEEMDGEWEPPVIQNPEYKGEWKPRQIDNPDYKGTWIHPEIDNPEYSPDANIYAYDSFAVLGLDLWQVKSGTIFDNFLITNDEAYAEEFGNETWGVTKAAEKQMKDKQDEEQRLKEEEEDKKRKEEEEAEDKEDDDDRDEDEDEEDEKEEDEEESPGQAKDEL

NO signaling [2] = test: NO signaling activation; type: cell-based; details: read-out: EC50 NO, Table I
[3] = test system: osteoclast differentiation of DBA/1 mouse BMCs; details: 15-mer linear peptide; ref [10]; cited from earlier work
[4] = test system: collagen-induced arthritis in mice; details: 15-mer SE peptidic ligand in vivo in mice; ref [10]; cited from earlier work
trypsin/chymotrypsin = details: linear peptidic SE ligand, completely degraded; ref [11]; cited from earlier work
[5] = test system: ROS production in RAW 264.7 pre-OC cells; test: ROS production; type: cell-based, mouse; details: RAW 264.7, 3 × 10^4/well, in words
How it was run: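 RAW 264.7 cells, 3×10^4 per well, exposed to various test compound concentrations and loaded with CM-H2DCFDA. Fluorescence (ex 488/em 515 nm) read every 5 min over 500 min; ROS expressed as FU/min.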

[6] = test system: osteoclast differentiation of DBA/1 mouse BMCs; test: In vitro OC differentiation, mouse bone marrow cells; type: cell-based; details: M-CSF + RANKL, 6 days
[7] = test system: bone matrix degradation by DBA/1 mouse BMC-derived OCs; test: Degradation of artificial; type: cell-based; details: 100 nM c(HS4-4), primary DBA/1 BMCs, day 15, Von Kossa
How it was run: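 Test compound (100 nM) or PBS was added to mouse BMC cultures on osteoblast-derived matrix. SaOS-2 cells (12,000/well) grew in McCoy's 5A/15% FBS; at 80–90% confluence they were switched to osteoblast differentiation medium (10% FBS, 2mM glutamine, ascorbic acid, 10mM β-glycerol phosphate) for 20–25 days, then removed with 15mM NH4OH. DBA/1 BMCs (200,000/well) received M-CSF 10 ng/ml for 2 days, then M-CSF plus RANKL 20 ng/ml. At day 15, cells were removed; remaining matrix was Von Kossa-stained, photographed and area-quantified.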

[8] = test system: bovine cortical bone disks / mouse BMC-derived OCs; test: Ex vivo degradation of bovine bone disks; type: cell-based; details: 100 nM c(HS4-4), mouse BMCs, 10 days, OC counts and resorption pits
How it was run: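 Bovine cortical bone disks (5-mm) were sonicated in water, stored dry, and sterilised in ethanol plus 30 min UV. Culture ran 10 days, medium renewed every other day. TRAP-positive OCs per disk were counted; cells were sonicated off in ammonium hydroxide; disks were stained with 1% toluidine blue for 30 s; pits were counted across the whole surface by reflected light. Mean ± SEM.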

[9] = test system: collagen-induced arthritis in DBA/1 mice; test: Collagen-induced arthritis: onset, incidence, arthritis score; type: in vivo, mouse; details: i.p.; for disease incidence: log-rank (Mantel-Cox)
[10] = test system: erosive bone damage in CIA mice; test: Micro-CT of bone damage in CIA mice; type: in vivo, mouse; details: all treated mice, various doses
How it was run: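 Limbs from arthritic mice fixed in 10% formalin, stored in 70% ethanol, scanned in water: 80 kV, 80 μA, 0.508 mm Al filter plus acrylic beam flattener, 1600 ms/frame, 400 views at 0.5°, 4 frames averaged, 2×2 binning, 18 μm voxels. Bone masks for carpals, tarsals, calcaneus, talus, phalanges; thresholds 2000 HU cortical, 1200 HU trabecular.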

bone damage in CIA mice = test: X-ray radiological scoring of bone damage in CIA mice; type: in vivo, mouse; details: 0.8 and 8.0 ng/gm BW, N = 10, score 0-5
How it was run: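 CIA mice dosed weekly i.p. with 0.8 or 8.0 ng/gm BW test compound or PBS. Limbs X-rayed on a microradiography system (anode current 25mA, 4.5 s exposure). Coded films scored blind by a rheumatologist, front and rear paws separately, 0–5 (none to complete joint destruction). N=10.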

[11] = test system: osteoclasts in CIA joint tissues; test: OC abundance in joint tissue of CIA mice; type: in vivo, mouse; details: various doses incl. 'subclinical'; N=10 PBS, 5 per treatment group; TRAP
How it was run: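 Limbs from CIA mice given weekly i.p. test compound or PBS decalcified 14 days in 10% EDTA, paraffin-embedded, serially sectioned and stained for TRAP (or H&E). TRAP-positive multinucleated cells counted; total across front and rear paws and knees, mean ± SEM. N=10 PBS, 5 per treatment group.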

[12] = test system: TRAP-positive mononuclear (pre-OC) bone marrow cells; test: Pre-OC abundance in bone marrow of CIA mice; type: in vivo, mouse
How it was run: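 Fresh bone marrow cells harvested from CIA mice dosed weekly i.p. with various amounts of test compound or PBS; TRAP staining used to enumerate pre-osteoclasts.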

[13] = test system: osteoclast formation of BMCs harvested from CIA mice; test: Ex vivo OC differentiation of BMCs from treated CIA mice; type: in vivo, mouse; details: 6 days OC-differentiating culture, dose-dependent pattern
How it was run: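 DBA/1 mice (7 weeks) were immunised intradermally at the tail base with 100 μg chicken CII in CFA. They received test compound intraperitoneally once weekly at 0.0, 0.8, 8 or 80 ng/gm BW in 50 μl PBS. Bone marrow cells were then cultured for 6 days under OC-differentiating conditions (M-CSF 10 ng/ml; RANKL 20 ng/ml added after day 2). TRAP-positive multinucleated cells (>3 nuclei) were counted.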

NO signaling [14] = details: ref [11]; cited from earlier work
[15] = 80 ng/gm BW per week, N=10 per group
[16] = 800 ng/gm BW per week, N=10 per group

With 65-KDLLEQKRAAVDTYC-79 [65-79*0401] the “Affinity to CRT, ka” value [1] was 5.1 ± 4.8 ×10^4 1/Ms, the “Affinity to CRT, kd” value [1] was 7.4 ± 3.1 ×10^−3 1/s and the EC50 (NO signaling [2]) was 60 µM. The osteoclastogenesis activation [3] was “can activate osteoclastogenesis”, the “effect on erosive bone damage in CIA” value [4] was “enhanced erosive bone damage in collagen-induced arthritis” and the “time to complete degradation by trypsin/chymotrypsin” value (trypsin/chymotrypsin) was ≤ 30 min.

In the case of 70-QKRAA-74 [70-74*0401], the “Affinity to CRT, ka” value [1] is reported as 2.9 ± 2.9 ×10^2 1/Ms and the “Affinity to CRT, kd” value [1] is reported as 5.6 ± 5.1 ×10^−3 1/s.

In the case of cQKRAA [c(HS4-4)], the “Affinity to CRT, ka” value [1] is reported as 2.7 ± 0.5 ×10^3 1/Ms, the “Affinity to CRT, kd” value [1] is reported as 1.4 ± 0.2 ×10^−3 1/s and the EC50 (NO signaling [2]) is reported as 0.001 µM. For the same substance, the ROS signaling [5] was “activated ROS signaling”, the “OC differentiation (in words)” value [6] was “markedly enhanced OC differentiation in a dose-dependent manner” and the “degradation of artificial bone matrix” value [7] was “higher capacity to degrade artificial bone matrix”. For the same substance, the “degradation of bovine bone disks” value [8] was “higher capacity to degrade artificial bone matrix and bovine bone disks ex vivo”, the “CIA soft tissue disease parameters (onset, incidence, score)” value ([9]; 0.8 ng/gm BW per week) was “no effect on any of the three CIA soft tissue disease parameters” and the “CIA soft tissue disease parameters (onset, incidence, score)” value ([9]; 8.0 ng/gm BW per week) was “no effect on any of the three CIA soft tissue disease parameters”. For the same substance, the disease onset [9, 15] was “significantly facilitated disease onset”, the “mean arthritis scores (joint swelling)” value ([9]; 80 ng/gm BW per week, N=10 per group, 4-point scale per paw) was “significantly increased mean arthritis scores” and the disease incidence [9, 15] was “increased disease incidence”. For the same substance, the “mean arthritis scores, effect in the higher dose” value ([9]; 800 ng/gm BW per week ("the higher dose"), N=10 per group) was “but not in the higher dose”, the disease onset [9, 16] was “significantly facilitated disease onset” and the disease incidence [9, 16] was “increased disease incidence”. For the same substance, the “erosive bone damage (micro-CT)” value [10] was “more severe erosive bone damage”, the “bone damage (radiological score, X-ray)” value (bone damage in CIA mice) was “significantly higher bone damage” and the “OC numbers in arthritic joints” value [11] was “significantly higher numbers of OCs”. The “TRAP-positive pre-OC cells in bone marrow” value ([12]; 80 ng/gm BW group) was “peak effect”, the “TRAP-positive mononuclear (pre-OC) cells in bone marrow, dose dependence” value ([12]; all c(HS4-4)-treated mice) was “dose-dependent effect” and the “OCs formed ex vivo by BMCs from treated CIA mice” value [13] was “significantly higher numbers of OCs in a similar dose-dependent pattern”. For the same substance, the “NO signaling activation, concentration” value (NO signaling [14]) was “low nM concentrations”.
